The structures appear in SMILES notation. Active and inactive are the calls of the source. No cut-off for these calls is given here.

In series [1] the test system is MDA-MB-468. Description: Cell cycle arrest in human MDA-MB-468 cells assessed as accumulation at S phase at 50 nM after 24 hrs by DAPI-staining based FACS analysis (reference value: 17%). The class given is functional. For orientation: Flow cytometry measures light scatter and fluorescence of single cells or particles in a stream.
Series [2] relates to MDA-MB-468. Description: Cell cycle arrest in human MDA-MB-468 cells assessed as accumulation at subG1 phase at 50 nM after 24 hrs by DAPI-staining based FACS analysis (reference value: 0.2%). In kind it is functional.
Series [3] has as its system MCF7. Description: Antiproliferative activity against human MCF7 cells after 48 hrs by SRB assay. Particulars: MCF7, 48 h. The class given is functional, cell-based. In short, it runs like this: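 SRB assay run as in the NCI screen with slight modifications. Seeding: HT-29 5.0 x 10^3, M21 3.5 x 10^3, MCF7 7.5 x 10^3 cells; cells preincubated 24 h. Drug in DMSO added at 0.75 to 1.0 x 10^5 nM for 48 h. TCA fixation, sulforhodamine B staining, absorbance 530-565 nm. At least two experiments in triplicate; runs accepted only when relative SD < 10%.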
(In general: Sulforhodamine B stains cellular protein and so reports cell mass.)

Series [4] in a line: Selectivity ratio of IC50 for human HT-29 cells to IC50 for human MCF7 cells. In kind it is functional. In a few lines: (§1)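 Ratio is IC50 in reference line over IC50 in sensitive line. […] Cells in DMEM with 5% calf serum at 37 °C. At least two experiments, triplicate cultures; assay accepted when relative SD < 10%.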
Series [5] can be described thus: Selectivity ratio of IC50 for human M21 cells to IC50 for human MCF7 cells. In kind it is functional. In a few lines:
as §1

The subject of series [6] is MCF7. Description: Cell cycle arrest in human MCF7 cells assessed as accumulation at S phase at 50 nM after 24 hrs by DAPI-staining based FACS analysis (reference value: 10.6%). The class given is functional.
Series [7] has as its system MCF7. Briefly: Cell cycle arrest in human MCF7 cells assessed as accumulation at G2/M phase at 50 nM after 24 hrs by DAPI-staining based FACS analysis (reference value: 22.3%). The class given is functional.
Series [8] deals with MDA-MB-231. Briefly: Cell cycle arrest in human MDA-MB-231 cells assessed as accumulation at subG1 phase at 50 nM after 24 hrs by DAPI-staining based FACS analysis (reference value: 4.1%). The class given is functional.
Series [9] deals with MDA-MB-231. Description: Antiproliferative activity against ER/PR/HER2 deficient human MDA-MB-231 cells after 72 hrs in presence of phenol red by SRB assay. In kind it is functional, cell-based. In a few lines: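 SRB antiproliferative assay (modified NCI protocol). Cells seeded per well (SK-BR-3, MDA-MB-231, T47D, HT-1080, HT-1080 CYP1A1 and empty-vector: 3.0 x 10^3; MDA-MB-468: 5.0 x 10^3; MCF7: 7.5 x 10^3), preincubated 24 h. DMSO-solubilized drug added at 0.75 to 1.0 x 10^5 nM, then 72 h. Fixed with cold 10% TCA, stained with 0.1% sulforhodamine B, absorbance read at 530-565 nm. At least two experiments, triplicate cultures.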

Series [10] is filed under the species Homo sapiens. Briefly: Destabilization of microtubule network in human MDA-MB-468 cells at 50 nM after 24 hrs by fluorescence microscopic analysis. The class given is cell-based.
The species entered for series [11] is Homo sapiens. Briefly: Destabilization of microtubule network in human MCF7 cells at 50 nM after 24 hrs by fluorescence microscopic analysis. The class given is cell-based.
Series [12] is filed under the species Homo sapiens. Briefly: Destabilization of microtubule network in human MDA-MB-231 cells at 50 nM after 24 hrs by fluorescence microscopic analysis. In kind it is cell-based.
Series [13] concerns MDA-MB-468. Briefly: Cytotoxicity against human MDA-MB-468 cells after 72 hrs in presence of CYP1A1 inhibitor resveratrol by SRB assay. In kind it is functional, cell-based. In a few lines: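 MDA-MB-468 cells (5.0 x 10^3/well) seeded and incubated 24 h. Drug freshly dissolved in DMSO, given at 0.75 to 1.0 x 10^5 nM, together with subtoxic CYP inhibitor, for 72 h. Cells fixed with cold 10% TCA and stained with 0.1% sulforhodamine B. Bound dye taken up in 10 mM Tris, absorbance read at 530-565 nm. At least two experiments, triplicate cultures.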

Series [14] has as its system MDA-MB-468. Briefly: Cytotoxicity against human MDA-MB-468 cells after 72 hrs in presence of CYP inhibitor curcumin by SRB assay. The class given is functional, cell-based. In short, it runs like this:
(§2)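 MDA-MB-468 cells co-incubated for 72 h with drug plus a subtoxic concentration of a CYP inhibitor. Viability read by SRB assay: TCA fixation, sulforhodamine B staining, absorbance at 530-565 nm.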

Series [15] deals with MDA-MB-468. Description: Cytotoxicity against human MDA-MB-468 cells after 72 hrs in presence of CYP inhibitor mefipristone by SRB assay. In kind it is functional, cell-based. In short, it runs like this:
as §2

In series [16] the test system is MDA-MB-468. Description: Cytotoxicity against human MDA-MB-468 cells after 72 hrs in presence of CYP inhibitor salicylamide by SRB assay. The class given is functional, cell-based. In short, it runs like this:
as §2

The target in a further series is T1, Cytochrome P450 1A2 (Homo sapiens, UniProt P05177).
T1 sequence (P05177 whole entry): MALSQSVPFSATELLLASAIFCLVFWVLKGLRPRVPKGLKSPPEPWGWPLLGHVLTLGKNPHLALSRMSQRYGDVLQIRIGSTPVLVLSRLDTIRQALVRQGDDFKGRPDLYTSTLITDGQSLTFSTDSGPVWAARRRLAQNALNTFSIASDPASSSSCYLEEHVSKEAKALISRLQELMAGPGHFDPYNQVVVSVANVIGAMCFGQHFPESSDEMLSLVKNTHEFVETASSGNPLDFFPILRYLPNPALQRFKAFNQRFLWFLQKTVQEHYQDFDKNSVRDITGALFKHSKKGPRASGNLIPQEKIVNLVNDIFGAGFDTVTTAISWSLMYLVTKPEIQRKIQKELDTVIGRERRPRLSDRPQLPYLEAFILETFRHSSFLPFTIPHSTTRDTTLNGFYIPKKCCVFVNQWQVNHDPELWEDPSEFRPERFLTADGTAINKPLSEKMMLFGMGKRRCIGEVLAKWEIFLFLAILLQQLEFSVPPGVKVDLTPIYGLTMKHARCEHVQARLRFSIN
Description: Prodrug activation assessed as human supersomes CYP1A2-mediated 3,4,5-trimethoxyphenyl 4-(2-oxoimidazolidin-1-yl)benzenesulfonate formation after 4 hrs by HPLC-MS analysis. In kind it is ADME. The following applies: recombinant enzyme.

A further series deals with Cytochrome P450 3A4 (Homo sapiens, UniProt P08684). Description: Prodrug activation assessed as human supersomes CYP3A4-mediated 3,4,5-trimethoxyphenyl 4-(2-oxoimidazolidin-1-yl)benzenesulfonate formation after 4 hrs by HPLC-MS analysis. In kind it is ADME. The following applies: recombinant enzyme.
Sequence of Cytochrome P450 3A4 (P08684 whole entry): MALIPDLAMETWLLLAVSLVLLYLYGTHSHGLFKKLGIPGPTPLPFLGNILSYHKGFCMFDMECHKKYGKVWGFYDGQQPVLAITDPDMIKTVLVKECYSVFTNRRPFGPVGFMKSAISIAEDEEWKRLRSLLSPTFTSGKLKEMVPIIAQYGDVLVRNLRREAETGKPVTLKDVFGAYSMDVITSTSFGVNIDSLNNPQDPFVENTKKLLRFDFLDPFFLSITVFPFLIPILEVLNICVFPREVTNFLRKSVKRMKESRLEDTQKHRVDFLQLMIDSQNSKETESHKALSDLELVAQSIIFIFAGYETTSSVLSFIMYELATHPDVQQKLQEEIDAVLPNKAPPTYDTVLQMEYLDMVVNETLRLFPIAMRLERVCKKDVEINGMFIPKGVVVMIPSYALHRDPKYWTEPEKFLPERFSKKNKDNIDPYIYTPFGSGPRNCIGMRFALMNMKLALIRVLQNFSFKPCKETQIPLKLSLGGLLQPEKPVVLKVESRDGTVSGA
A short description of series [17]: Stability in human liver microsomes assessed as compound remaining after 60 mins by HPLC-MS analysis. A general note: Liver microsomes are a subcellular fraction often used to study metabolism.
In series [18] the test system is MDA-MB-468. Description: Cell cycle arrest in human MDA-MB-468 cells assessed as accumulation at G2/M phase at 8 nM after 24 hrs by DAPI-staining based FACS analysis (reference value: 19.5%). In kind it is functional.
Series [19] has as its system MDA-MB-231. Briefly: Cell cycle arrest in human MDA-MB-231 cells assessed as accumulation at subG1 phase at 8 nM after 24 hrs by DAPI-staining based FACS analysis (reference value: 4.1%). In kind it is functional.
Series [20] concerns MDA-MB-231. Briefly: Cell cycle arrest in human MDA-MB-231 cells assessed as accumulation at G0/G1 phase at 8 nM after 24 hrs by DAPI-staining based FACS analysis (reference value: 70.7%). The class given is functional.
The species entered for series [21] is Homo sapiens. Briefly: Destabilization of microtubule network in human MDA-MB-468 cells at 8 nM after 24 hrs by fluorescence microscopic analysis. In kind it is cell-based.
Series [22] is filed under the species Homo sapiens. Briefly: Destabilization of microtubule network in human MCF7 cells at 8 nM after 24 hrs by fluorescence microscopic analysis. The class given is cell-based.

For the molecule `CCCCN1CCN(c2ccc(S(=O)(=O)Oc3cc(OC)c(OC)c(OC)c3)cc2)C1=O`, the Activity came to 15% in the series on MDA-MB-468 [1]; 1.3% with MDA-MB-468 [2]; 1.8% in the series on MCF7 [6]; 90.2% in the series with MCF7 [7]; 2.1% with MDA-MB-231 [8]. In addition, the IC50 (as a rule, the point on the concentration scale where inhibition reaches its midpoint) in the series with MCF7 [3] came out at 0.01 µM. The “Ratio IC50” value is listed as 360 in [4] and 380 in series [5]. Also, the result in the series with MDA-MB-231 [9], in the series filed under Homo sapiens [12] and in the series on MDA-MB-468 [13] was inactive. Moreover, the result in the series filed under Homo sapiens [10], in the series filed under Homo sapiens [11], in the series with MDA-MB-468 [14], in the series with MDA-MB-468 [15] and with MDA-MB-468 [16] was Active. Besides, the Drug metabolism entry on Cytochrome P450 1A2 and at Cytochrome P450 3A4 was “Metabolite_Notdetected” in each case. For the same molecule, the fraction remaining (in general, what is left of the initial amount, in per cent) at 1 h in series [17] came out at 25%.
As for `COc1cc(OS(=O)(=O)c2ccc(N3CCNC3=O)cc2)cc(OC)c1OC`, the Activity stood at 74.4% with MDA-MB-468 [18], 6.9% in the series with MDA-MB-231 [19] and 7.3% in the series on MDA-MB-231 [20]. Moreover, the outcome in the series filed under Homo sapiens [21] and in the series listed under Homo sapiens [22] was Active.

The values are drawn from ChEMBL document CHEMBL4014335, “Activation of Phenyl 4-(2-Oxo-3-alkylimidazolidin-1-yl)benzenesulfonates Prodrugs by CYP1A1 as New Antimitotics Targeting Breast Cancer Cells” (J Med Chem, 2017).
